Data published in ChEMBL document CHEMBL4038273, “MAO enzymes inhibitory activity of new benzimidazole derivatives including hydrazone and propargyl side chains” (Eur J Med Chem, 2017).

Experiments:
Salmonella typhimurium [1] = assay: Genotoxicity in Salmonella typhimurium TA98 assessed as increase in number of revertants at 0.625 mg/ml in absence of aroclor-1254-induced Sprague-Dawley rat liver microsomal S9 fraction by Ames-MPF assay relative to baseline; assay type: toxicity; conditions: salmonella enterica subsp. enterica serovar typhimurium, microsomes
In short: (§1)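 AmesMPF 98/100 fluctuation format with S. typhimurium TA98 (frameshift) and TA100 (base-pair substitution), run with and without S9. Compounds were made up in DMSO at 0.156–5 mg/mL, six levels; solvent control was 4% DMSO. With S9, positive controls were 2-aminoanthracene at 1 µg/mL (TA98) and 2.5 µg/mL (TA100). Wells turned yellow by pH drop were scored positive. Fold over baseline is mean positive wells divided by (zero-dose mean + 1 SD). Student's t-test, p<0.05.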

Salmonella typhimurium [2] = assay: Genotoxicity in Salmonella typhimurium TA100 assessed as increase in number of revertants at 0.156 mg/ml in presence of aroclor-1254-induced Sprague-Dawley rat liver microsomal S9 fraction by Ames-MPF assay relative to baseline; assay type: toxicity; conditions: salmonella enterica subsp. enterica serovar typhimurium, microsomes; in short: as §1
Salmonella typhimurium [3] = assay: Genotoxicity in Salmonella typhimurium TA98 assessed as increase in number of revertants at 1.25 mg/ml in presence of aroclor-1254-induced Sprague-Dawley rat liver microsomal S9 fraction by Ames-MPF assay relative to baseline; assay type: toxicity; conditions: salmonella enterica subsp. enterica serovar typhimurium, microsomes; in short: as §1
Salmonella typhimurium [4] = assay: Genotoxicity in Salmonella typhimurium TA98 assessed as increase in number of revertants at 0.3125 mg/ml in absence of aroclor-1254-induced Sprague-Dawley rat liver microsomal S9 fraction by Ames-MPF assay relative to baseline; assay type: toxicity; conditions: salmonella enterica subsp. enterica serovar typhimurium, microsomes; in short: as §1
Salmonella typhimurium [5] = assay: Genotoxicity in Salmonella typhimurium TA100 assessed as increase in number of revertants at 5 mg/ml in presence of aroclor-1254-induced Sprague-Dawley rat liver microsomal S9 fraction by Ames-MPF assay relative to baseline; assay type: toxicity; conditions: salmonella enterica subsp. enterica serovar typhimurium, microsomes; in short: as §1
Salmonella typhimurium [6] = assay: Genotoxicity in Salmonella typhimurium TA98 assessed as increase in number of revertants at 5 mg/ml in absence of aroclor-1254-induced Sprague-Dawley rat liver microsomal S9 fraction by Ames-MPF assay relative to baseline; assay type: toxicity; conditions: salmonella enterica subsp. enterica serovar typhimurium, microsomes; in short: as §1
Salmonella typhimurium [7] = assay: Genotoxicity in Salmonella typhimurium TA100 assessed as increase in number of revertants at 5 mg/ml in absence of aroclor-1254-induced Sprague-Dawley rat liver microsomal S9 fraction by Ames-MPF assay relative to baseline; assay type: toxicity; conditions: salmonella enterica subsp. enterica serovar typhimurium, microsomes; in short: as §1
Salmonella typhimurium [8] = assay: Genotoxicity in Salmonella typhimurium TA100 assessed as increase in number of revertants at 0.156 mg/ml in absence of aroclor-1254-induced Sprague-Dawley rat liver microsomal S9 fraction by Ames-MPF assay relative to baseline; assay type: toxicity; conditions: salmonella enterica subsp. enterica serovar typhimurium, microsomes; in short: as §1
Salmonella typhimurium [9] = assay: Genotoxicity in Salmonella typhimurium TA98 assessed as increase in number of revertants at 0.156 mg/ml in presence of aroclor-1254-induced Sprague-Dawley rat liver microsomal S9 fraction by Ames-MPF assay relative to baseline; assay type: toxicity; conditions: salmonella enterica subsp. enterica serovar typhimurium, microsomes; in short: as §1
Salmonella typhimurium [10] = assay: Genotoxicity in Salmonella typhimurium TA100 assessed as increase in number of revertants at 1.25 mg/ml in absence of aroclor-1254-induced Sprague-Dawley rat liver microsomal S9 fraction by Ames-MPF assay relative to baseline; assay type: toxicity; conditions: salmonella enterica subsp. enterica serovar typhimurium, microsomes; in short: as §1
Homo sapiens = species on record: Homo sapiens; assay: Selectivity index, ratio of IC50 for recombinant human MAO-A expressed in baculovirus infected BTI insect cells to IC50 for recombinant human MAO-B expressed in baculovirus infected BTI insect cells
In short: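 Selectivity index calculated as IC50(MAO-A)/IC50(MAO-B), with both IC50 values from the fluorometric tyramine/HRP/Amplex Red inhibition assay.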

Salmonella typhimurium [11] = assay: Genotoxicity in Salmonella typhimurium TA98 assessed as increase in number of revertants at 5 mg/ml in presence of aroclor-1254-induced Sprague-Dawley rat liver microsomal S9 fraction by Ames-MPF assay relative to baseline; assay type: toxicity; conditions: salmonella enterica subsp. enterica serovar typhimurium, microsomes; in short: as §1
Salmonella typhimurium [12] = assay: Genotoxicity in Salmonella typhimurium TA100 assessed as increase in number of revertants at 0.3125 mg/ml in absence of aroclor-1254-induced Sprague-Dawley rat liver microsomal S9 fraction by Ames-MPF assay relative to baseline; assay type: toxicity; conditions: salmonella enterica subsp. enterica serovar typhimurium, microsomes; in short: as §1
[13] = biological target: T1, Amine oxidase [flavin-containing] A (Homo sapiens, UniProt P21397); assay: Inhibition of recombinant human MAO-A expressed in baculovirus infected BTI insect cells using tyramine as substrate pretreated for 30 mins followed by substrate addition incubated for 30 mins measured at 5 mins interval by horse-radish peroxidase/amplex red-based fluorometric method
T1 sequence (P21397 whole entry): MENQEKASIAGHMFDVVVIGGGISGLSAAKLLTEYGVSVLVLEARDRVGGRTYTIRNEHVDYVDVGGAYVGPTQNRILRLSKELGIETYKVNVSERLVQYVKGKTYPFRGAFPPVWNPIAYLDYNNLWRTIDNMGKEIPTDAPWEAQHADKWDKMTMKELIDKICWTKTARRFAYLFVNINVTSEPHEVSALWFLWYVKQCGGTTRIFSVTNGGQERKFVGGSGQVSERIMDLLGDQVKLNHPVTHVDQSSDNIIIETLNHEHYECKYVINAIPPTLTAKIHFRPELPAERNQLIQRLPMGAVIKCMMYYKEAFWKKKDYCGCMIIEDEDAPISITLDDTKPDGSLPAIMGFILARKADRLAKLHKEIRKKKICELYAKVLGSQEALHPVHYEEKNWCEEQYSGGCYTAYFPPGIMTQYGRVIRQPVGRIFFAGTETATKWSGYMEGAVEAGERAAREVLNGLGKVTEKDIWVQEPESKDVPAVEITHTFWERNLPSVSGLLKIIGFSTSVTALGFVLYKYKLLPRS
In short: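 Recombinant hMAO-A (0.5 U/mL stock) or hMAO-B (0.64 U/mL stock) in phosphate buffer, preincubated with inhibitor (solutions 10^-3 to 10^-9 M in 2% DMSO) for 30 min at 37°C. Background-subtracted against DMSO control; quadruplicate.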

Salmonella typhimurium [14] = assay: Genotoxicity in Salmonella typhimurium TA100 assessed as increase in number of revertants at 1.25 mg/ml in presence of aroclor-1254-induced Sprague-Dawley rat liver microsomal S9 fraction by Ames-MPF assay relative to baseline; assay type: toxicity; conditions: salmonella enterica subsp. enterica serovar typhimurium, microsomes; in short: as §1
Salmonella typhimurium [15] = assay: Genotoxicity in Salmonella typhimurium TA98 assessed as increase in number of revertants at 0.156 mg/ml in absence of aroclor-1254-induced Sprague-Dawley rat liver microsomal S9 fraction by Ames-MPF assay relative to baseline; assay type: toxicity; conditions: salmonella enterica subsp. enterica serovar typhimurium, microsomes; in short: as §1
Salmonella typhimurium [16] = assay: Genotoxicity in Salmonella typhimurium TA98 assessed as increase in number of revertants at 1.25 mg/ml in absence of aroclor-1254-induced Sprague-Dawley rat liver microsomal S9 fraction by Ames-MPF assay relative to baseline; assay type: toxicity; conditions: salmonella enterica subsp. enterica serovar typhimurium, microsomes; in short: as §1
Salmonella typhimurium [17] = assay: Genotoxicity in Salmonella typhimurium TA100 assessed as increase in number of revertants at 0.625 mg/ml in presence of aroclor-1254-induced Sprague-Dawley rat liver microsomal S9 fraction by Ames-MPF assay relative to baseline; assay type: toxicity; conditions: salmonella enterica subsp. enterica serovar typhimurium, microsomes; in short: as §1
Salmonella typhimurium [18] = assay: Genotoxicity in Salmonella typhimurium TA100 assessed as increase in number of revertants at 0.3125 mg/ml in presence of aroclor-1254-induced Sprague-Dawley rat liver microsomal S9 fraction by Ames-MPF assay relative to baseline; assay type: toxicity; conditions: salmonella enterica subsp. enterica serovar typhimurium, microsomes; in short: as §1

SMILES | fold change (FC) (Salmonella typhimurium [1]) | fold change (FC) (Salmonella typhimurium [2]) | fold change (FC) (Salmonella typhimurium [3]) | fold change (FC) (Salmonella typhimurium [4]) | fold change (FC) (Salmonella typhimurium [5]) | fold change (FC) (Salmonella typhimurium [6]) | fold change (FC) (Salmonella typhimurium [7]) | fold change (FC) (Salmonella typhimurium [8]) | fold change (FC) (Salmonella typhimurium [9]) | fold change (FC) (Salmonella typhimurium [10]) | Ratio IC50 (Homo sapiens) | fold change (FC) (Salmonella typhimurium [11]) | fold change (FC) (Salmonella typhimurium [12]) | IC50 [13] | fold change (FC) (Salmonella typhimurium [14]) | fold change (FC) (Salmonella typhimurium [15]) | fold change (FC) (Salmonella typhimurium [16]) | fold change (FC) (Salmonella typhimurium [17]) | fold change (FC) (Salmonella typhimurium [18])
C#CCn1c(-c2ccc(C(=O)N/N=C/c3cccnc3)cc2)nc2ccccc21 | 0.51 | 0.53 | 0.52 | 0.74 | 0.07 | 0.46 | 0.89 | 0.74 | 0.35 | 0.64 | 128 | 0 | 0.99 | 9.59 µM | 0.33 | 1.03 | 0.68 | 0.27 | 0.27
C#CCn1c(-c2ccc(C(=O)N/N=C/c3ccc(F)cc3)cc2)nc2ccccc21 | 0.23 | 0.79 | 2.13 | 0.46 | 1.94 | 0.34 | 1.63 | 0.89 | 1.3 | 0.59 | 6.26 | 3.07 | 0.79 | 0.851 µM | 1.46 | 0.68 | 0.28 | 1.15 | 0.49
